# Experimental data published in ChEMBL document CHEMBL5608187, “Discovery of pyridoquinoxaline-based new P-gp inhibitors as coadjutant against Multi Drug Resistance in cancer” (Eur J Med Chem, 2024).
# Active and inactive are the calls of the source. No cut-off for these calls is given here.
# Experiments:
# [1] = molecular target: ATP-dependent translocase ABCB1 (Homo sapiens, UniProt P08183); test: Inhibition of P-gp in human HCT-15 cells assessed as increase in green fluorescence intensity at 0.1 to 10 uM incubated for 15 mins followed by incubation with EFFLUX-ID Green Detection Reagent and Hoeschst-33342 dye and measured after 30 mins by fluorescence analysis; assay type: cell-based; settings: hct-15, 0.25 h, dose 0.1-10 µM
# Method in brief: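 5000 cells/well in phenol-red-free medium plated 24 h before; compounds 0.1, 1, 10 µM for 15 min, then EFLUXX-ID Green reagent (1:200) plus Hoechst-33342 1 µg/mL, 30 min 37 °C. Widefield imaging; median green intensity from 250 cells per well normalized to untreated wells. Mean ± SD of three wells; one-tailed t-test.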
# [2] = test system: U-87 MG; test: Coadjutant activity against multidrug resistance in human U-87 MG cells assessed as potentiation of etoposide-induced cell growth inhibition at 4 uM incubated for 72 hrs in presence of 0.04 to 40 uM etoposide by SiR-DNA/CellTox Green Dye based fluorescence analysis; assay type: functional; settings: U-87MG ATCC
# Method in brief: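 Growth by live-cell imaging: 500 cells/well plated with SiR-DNA and CellTox Green dye; serial dilutions in phenol-red-free complete medium added next day. Imaged at addition and at 72 h. Live cells = SiR-DNA nuclei minus CellTox-positive dead cells; percentage growth calculated. Three technical replicates; two-tailed t-test. Inhibitor paired with anticancer drug at fixed or scaled levels.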
# Chain of ATP-dependent translocase ABCB1 (P08183 whole entry): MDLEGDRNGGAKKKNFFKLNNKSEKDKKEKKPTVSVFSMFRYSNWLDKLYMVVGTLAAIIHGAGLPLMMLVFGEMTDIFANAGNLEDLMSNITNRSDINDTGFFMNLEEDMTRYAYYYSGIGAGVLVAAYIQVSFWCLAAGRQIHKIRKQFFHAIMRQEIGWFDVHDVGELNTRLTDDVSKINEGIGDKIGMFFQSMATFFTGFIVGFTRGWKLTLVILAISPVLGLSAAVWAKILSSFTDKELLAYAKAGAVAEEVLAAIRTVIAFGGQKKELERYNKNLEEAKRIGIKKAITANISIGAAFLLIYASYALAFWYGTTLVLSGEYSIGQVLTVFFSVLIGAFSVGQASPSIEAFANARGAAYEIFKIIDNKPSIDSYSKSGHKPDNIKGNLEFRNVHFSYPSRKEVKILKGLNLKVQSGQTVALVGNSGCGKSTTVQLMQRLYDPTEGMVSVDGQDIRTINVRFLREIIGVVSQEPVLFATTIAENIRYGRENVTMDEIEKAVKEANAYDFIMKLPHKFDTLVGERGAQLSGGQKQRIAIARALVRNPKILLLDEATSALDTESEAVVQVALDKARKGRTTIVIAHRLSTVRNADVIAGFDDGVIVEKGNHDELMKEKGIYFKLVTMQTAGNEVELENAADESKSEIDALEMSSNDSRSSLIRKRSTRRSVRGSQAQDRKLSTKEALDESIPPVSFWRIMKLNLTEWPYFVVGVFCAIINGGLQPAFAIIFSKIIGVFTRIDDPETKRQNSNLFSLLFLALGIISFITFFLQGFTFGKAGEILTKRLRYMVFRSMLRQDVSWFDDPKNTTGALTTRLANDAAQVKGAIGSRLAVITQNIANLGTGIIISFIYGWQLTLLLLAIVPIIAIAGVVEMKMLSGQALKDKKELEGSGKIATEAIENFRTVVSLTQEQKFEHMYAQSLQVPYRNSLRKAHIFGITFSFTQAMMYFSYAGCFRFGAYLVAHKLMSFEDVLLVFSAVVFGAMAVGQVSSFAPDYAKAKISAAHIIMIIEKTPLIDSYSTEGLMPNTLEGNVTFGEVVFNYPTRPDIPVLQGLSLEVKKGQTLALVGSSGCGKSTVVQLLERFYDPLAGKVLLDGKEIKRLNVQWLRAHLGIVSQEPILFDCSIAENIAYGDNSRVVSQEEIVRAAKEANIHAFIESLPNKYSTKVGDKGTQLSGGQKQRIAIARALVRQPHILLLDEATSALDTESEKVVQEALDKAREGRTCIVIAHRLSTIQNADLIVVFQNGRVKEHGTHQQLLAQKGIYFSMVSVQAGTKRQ
structure (smiles),measurement,setting,value
O=C(Nc1ccccc1)c1ccccc1OCc1nc2cc3cccnc3cc2nc1COc1ccccc1C(=O)Nc1ccccc1,inhibition (INH),[1],Active
same,Activity,[2],Active
